Reference: ChEMBL document CHEMBL4673384, “Studying Histone Deacetylase Inhibition and Apoptosis Induction of Psammaplin A Monomers with Modified Thiol Group” (ACS Med Chem Lett, 2021)
Activity calls are given as the source filed them. The calls are words filed in the database; no cut-off is given here.

Assays:
Histone deacetylase 1 [1] = molecular target: T1, Histone deacetylase 1 (Homo sapiens, UniProt Q13547); assay: Inhibition of HDAC1 in human HL-60 cells assessed as increase in Ac-H3 level at 2 uM incubated for 24 hrs by Western blot analysis; assay type: cell-based
T1 sequence (Q13547 whole entry): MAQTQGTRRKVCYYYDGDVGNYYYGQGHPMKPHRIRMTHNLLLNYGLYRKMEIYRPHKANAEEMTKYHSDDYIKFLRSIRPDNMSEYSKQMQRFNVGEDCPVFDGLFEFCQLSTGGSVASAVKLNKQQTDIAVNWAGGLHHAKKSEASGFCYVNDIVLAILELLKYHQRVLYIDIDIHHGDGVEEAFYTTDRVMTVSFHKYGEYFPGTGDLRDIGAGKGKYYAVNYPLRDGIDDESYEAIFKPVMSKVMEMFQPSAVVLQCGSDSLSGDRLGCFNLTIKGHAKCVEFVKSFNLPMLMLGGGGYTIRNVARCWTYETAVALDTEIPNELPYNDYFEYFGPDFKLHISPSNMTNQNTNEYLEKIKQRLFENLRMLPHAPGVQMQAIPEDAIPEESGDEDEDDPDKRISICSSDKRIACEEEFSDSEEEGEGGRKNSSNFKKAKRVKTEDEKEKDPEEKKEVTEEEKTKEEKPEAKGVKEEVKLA
How it was run: (§1)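 Compound given to HL-60 cells for 24 h at the stated concentrations, then lysed. Acetyl-histone H3 and acetyl-α-tubulin levels were read by Western blot, with total H3, α-tubulin or β-actin as references.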

[2] = molecular target: Histone deacetylase 3 (Homo sapiens) (UniProt O15379); assay: Inhibition of HDAC3 in human HL-60 cells assessed as increase in Ac-H3 level at 20 uM incubated for 24 hrs by Western blot analysis; assay type: cell-based; how it was run: as §1
Chain of Histone deacetylase 3 (Homo sapiens) (O15379 whole entry): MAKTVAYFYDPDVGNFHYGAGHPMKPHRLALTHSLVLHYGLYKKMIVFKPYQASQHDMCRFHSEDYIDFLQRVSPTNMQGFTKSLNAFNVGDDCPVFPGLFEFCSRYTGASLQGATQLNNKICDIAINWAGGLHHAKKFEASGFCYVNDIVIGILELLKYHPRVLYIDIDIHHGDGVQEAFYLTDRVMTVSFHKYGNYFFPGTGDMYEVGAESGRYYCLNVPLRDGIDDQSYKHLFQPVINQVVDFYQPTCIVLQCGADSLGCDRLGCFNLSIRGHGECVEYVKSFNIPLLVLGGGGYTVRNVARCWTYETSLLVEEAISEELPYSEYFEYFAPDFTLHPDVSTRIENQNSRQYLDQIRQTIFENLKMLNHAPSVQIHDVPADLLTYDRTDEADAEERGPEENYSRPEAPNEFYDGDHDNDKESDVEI

HL-60 [3] = assay: Induction of apoptosis in human HL-60 cells assessed as cleavage of caspase-9 at 20 uM after 24 hrs Western blot analysis; assay type: functional, cell-based
How it was run: (§2)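 HL-60 cells were treated for 24 h at the indicated concentrations, then analysed by Western blot. Blots were probed for cleavage of PARP and caspase-3, -8 and -9. Ac-H3, Ac-α-tubulin and β-actin were also detected, with β-actin as the loading reference.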

HL-60 [4] = assay: Induction of apoptosis in human HL-60 cells assessed as cleavage of caspase-8 at 20 uM after 24 hrs Western blot analysis; assay type: functional, cell-based; how it was run: as §2
HL-60 [5] = assay: Induction of apoptosis in human HL-60 cells assessed as cleavage of caspase-3 at 20 uM after 24 hrs Western blot analysis; assay type: functional, cell-based; how it was run: as §2
HL-60 [6] = assay: Induction of apoptosis in human HL-60 cells assessed as cleavage of PARP at 20 uM after 24 hrs Western blot analysis; assay type: functional, cell-based; how it was run: as §2
HL-60 [7] = assay: Induction of apoptosis in human HL-60 cells assessed as necrotic cells at 40 uM incubated for 24 hrs by propidium iodide and annexin-V FITC staining based FACS analysis (reference value: 0.1 %); assay type: functional
HL-60 [8] = assay: Induction of apoptosis in human HL-60 cells assessed as necrotic cells at 20 uM incubated for 24 hrs by propidium iodide and annexin-V FITC staining based FACS analysis (reference value: 0.1 %); assay type: functional
HL-60 [9] = assay: Induction of apoptosis in human HL-60 cells assessed as early apoptotic cells at 20 uM incubated for 24 hrs by propidium iodide and annexin-V FITC staining based FACS analysis (reference value: 2.0 %); assay type: functional
HL-60 [10] = assay: Induction of apoptosis in human HL-60 cells assessed as late apoptotic cells at 20 uM incubated for 24 hrs by propidium iodide and annexin-V FITC staining based FACS analysis (reference value: 1.7 %); assay type: functional
HL-60 [11] = assay: Induction of apoptosis in human HL-60 cells assessed as viable cells at 20 uM incubated for 24 hrs by propidium iodide and annexin-V FITC staining based FACS analysis (reference value: 96.3 %); assay type: functional; details: read-out: Activity
Histone deacetylase 2 [12] = molecular target: T2, Histone deacetylase 2 (Homo sapiens, UniProt Q92769); assay: Inhibition of HDAC2 in human HL-60 cells assessed as increase in Ac-H3 level at 2 uM incubated for 24 hrs by Western blot analysis; assay type: cell-based; how it was run: as §1
T2 sequence (Q92769 whole entry): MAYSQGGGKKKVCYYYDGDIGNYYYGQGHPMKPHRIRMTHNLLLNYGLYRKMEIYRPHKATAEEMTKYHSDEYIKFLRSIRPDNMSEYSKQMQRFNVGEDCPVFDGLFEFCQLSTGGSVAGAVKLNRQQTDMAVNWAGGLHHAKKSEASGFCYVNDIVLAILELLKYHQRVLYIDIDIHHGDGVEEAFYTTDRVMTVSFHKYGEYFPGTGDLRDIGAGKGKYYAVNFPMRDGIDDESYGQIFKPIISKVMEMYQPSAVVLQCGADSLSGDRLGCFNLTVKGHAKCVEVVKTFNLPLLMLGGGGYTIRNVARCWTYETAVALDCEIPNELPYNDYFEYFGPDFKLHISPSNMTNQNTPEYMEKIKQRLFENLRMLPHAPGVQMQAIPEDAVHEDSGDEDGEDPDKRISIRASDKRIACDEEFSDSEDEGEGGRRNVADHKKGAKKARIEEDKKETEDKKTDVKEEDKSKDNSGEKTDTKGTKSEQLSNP

HL-60 [13] = assay: Induction of apoptosis in human HL-60 cells assessed as viable cells at 40 uM incubated for 24 hrs by propidium iodide and annexin-V FITC staining based FACS analysis (reference value: 96.3 %); assay type: functional; details: read-out: Activity
HL-60 [14] = assay: Induction of apoptosis in human HL-60 cells assessed as early apoptotic cells at 40 uM incubated for 24 hrs by propidium iodide and annexin-V FITC staining based FACS analysis (reference value: 2.0 %); assay type: functional
HL-60 [15] = assay: Induction of apoptosis in human HL-60 cells assessed as late apoptotic cells at 40 uM incubated for 24 hrs by propidium iodide and annexin-V FITC staining based FACS analysis (reference value: 1.7 %); assay type: functional
[16] = molecular target: T3, Protein deacetylase HDAC6 (Homo sapiens, UniProt Q9UBN7); assay: Inhibition of recombinant full length C-terminal FLAG-tagged human HDAC6 expressed in baculovirus infected Sf9 cells using Boc-Lys(Ac)-AMC as substrate preincubated for 15 mins followed by substrate addition and measured after 60 mins by fluorescence based assay
T3 sequence (Q9UBN7 whole entry): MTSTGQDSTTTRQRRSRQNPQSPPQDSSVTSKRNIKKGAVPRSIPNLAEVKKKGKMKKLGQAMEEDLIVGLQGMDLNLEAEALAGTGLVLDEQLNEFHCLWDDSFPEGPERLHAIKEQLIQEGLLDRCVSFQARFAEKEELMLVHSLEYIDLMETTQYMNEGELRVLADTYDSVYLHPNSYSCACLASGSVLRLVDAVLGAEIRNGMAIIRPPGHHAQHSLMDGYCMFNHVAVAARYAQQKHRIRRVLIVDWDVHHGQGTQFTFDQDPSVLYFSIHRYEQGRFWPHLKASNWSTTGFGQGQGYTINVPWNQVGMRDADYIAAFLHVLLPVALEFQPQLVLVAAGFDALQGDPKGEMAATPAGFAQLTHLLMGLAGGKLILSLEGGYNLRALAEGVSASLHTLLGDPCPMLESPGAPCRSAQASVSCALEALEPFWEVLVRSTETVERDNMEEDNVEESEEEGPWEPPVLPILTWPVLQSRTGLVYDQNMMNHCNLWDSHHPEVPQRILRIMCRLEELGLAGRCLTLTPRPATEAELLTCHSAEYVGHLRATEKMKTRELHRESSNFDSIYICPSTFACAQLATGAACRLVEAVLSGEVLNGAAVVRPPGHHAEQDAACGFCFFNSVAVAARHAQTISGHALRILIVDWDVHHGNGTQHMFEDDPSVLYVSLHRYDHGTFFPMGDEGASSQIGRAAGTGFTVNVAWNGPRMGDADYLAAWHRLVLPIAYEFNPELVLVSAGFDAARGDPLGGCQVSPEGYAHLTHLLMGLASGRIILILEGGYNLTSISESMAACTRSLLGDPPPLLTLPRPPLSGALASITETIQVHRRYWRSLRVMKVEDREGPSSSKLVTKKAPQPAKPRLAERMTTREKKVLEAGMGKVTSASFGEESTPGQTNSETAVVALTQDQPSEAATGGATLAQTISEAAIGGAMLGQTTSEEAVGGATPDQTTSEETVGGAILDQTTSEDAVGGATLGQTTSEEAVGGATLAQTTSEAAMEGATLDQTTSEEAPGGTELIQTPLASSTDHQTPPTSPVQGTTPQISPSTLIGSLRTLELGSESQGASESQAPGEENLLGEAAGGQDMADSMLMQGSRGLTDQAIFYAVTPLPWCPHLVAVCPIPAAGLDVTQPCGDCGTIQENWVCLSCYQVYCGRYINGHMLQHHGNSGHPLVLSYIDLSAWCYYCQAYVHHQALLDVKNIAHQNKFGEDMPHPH

[17] = molecular target: Histone deacetylase 3/Nuclear receptor corepressor 2 (HDAC3/NCoR2) (Homo sapiens, UniProt O15379); assay: Inhibition of C-terminal His-tagged recombinant human HDAC3 (1 to 428 residues)/N-terminal GST-tagged recombinant human NCoR2 (395 to 489 residues) co-expressed in baculovirus infected Sf9 cells using Boc-Lys(Ac)-AMC as substrate preincubated for 15 mins followed by substrate addition and measured after 60 mins by fluorescence based assay
Chain of Histone deacetylase 3/Nuclear receptor corepressor 2 (HDAC3/NCoR2) (O15379 whole entry, the tested form may be a part): as the sequence (O15379 whole entry) above
Chain of Histone deacetylase 3/Nuclear receptor corepressor 2 (HDAC3/NCoR2) (Q9Y618 whole entry, further chain, the tested form may be a part): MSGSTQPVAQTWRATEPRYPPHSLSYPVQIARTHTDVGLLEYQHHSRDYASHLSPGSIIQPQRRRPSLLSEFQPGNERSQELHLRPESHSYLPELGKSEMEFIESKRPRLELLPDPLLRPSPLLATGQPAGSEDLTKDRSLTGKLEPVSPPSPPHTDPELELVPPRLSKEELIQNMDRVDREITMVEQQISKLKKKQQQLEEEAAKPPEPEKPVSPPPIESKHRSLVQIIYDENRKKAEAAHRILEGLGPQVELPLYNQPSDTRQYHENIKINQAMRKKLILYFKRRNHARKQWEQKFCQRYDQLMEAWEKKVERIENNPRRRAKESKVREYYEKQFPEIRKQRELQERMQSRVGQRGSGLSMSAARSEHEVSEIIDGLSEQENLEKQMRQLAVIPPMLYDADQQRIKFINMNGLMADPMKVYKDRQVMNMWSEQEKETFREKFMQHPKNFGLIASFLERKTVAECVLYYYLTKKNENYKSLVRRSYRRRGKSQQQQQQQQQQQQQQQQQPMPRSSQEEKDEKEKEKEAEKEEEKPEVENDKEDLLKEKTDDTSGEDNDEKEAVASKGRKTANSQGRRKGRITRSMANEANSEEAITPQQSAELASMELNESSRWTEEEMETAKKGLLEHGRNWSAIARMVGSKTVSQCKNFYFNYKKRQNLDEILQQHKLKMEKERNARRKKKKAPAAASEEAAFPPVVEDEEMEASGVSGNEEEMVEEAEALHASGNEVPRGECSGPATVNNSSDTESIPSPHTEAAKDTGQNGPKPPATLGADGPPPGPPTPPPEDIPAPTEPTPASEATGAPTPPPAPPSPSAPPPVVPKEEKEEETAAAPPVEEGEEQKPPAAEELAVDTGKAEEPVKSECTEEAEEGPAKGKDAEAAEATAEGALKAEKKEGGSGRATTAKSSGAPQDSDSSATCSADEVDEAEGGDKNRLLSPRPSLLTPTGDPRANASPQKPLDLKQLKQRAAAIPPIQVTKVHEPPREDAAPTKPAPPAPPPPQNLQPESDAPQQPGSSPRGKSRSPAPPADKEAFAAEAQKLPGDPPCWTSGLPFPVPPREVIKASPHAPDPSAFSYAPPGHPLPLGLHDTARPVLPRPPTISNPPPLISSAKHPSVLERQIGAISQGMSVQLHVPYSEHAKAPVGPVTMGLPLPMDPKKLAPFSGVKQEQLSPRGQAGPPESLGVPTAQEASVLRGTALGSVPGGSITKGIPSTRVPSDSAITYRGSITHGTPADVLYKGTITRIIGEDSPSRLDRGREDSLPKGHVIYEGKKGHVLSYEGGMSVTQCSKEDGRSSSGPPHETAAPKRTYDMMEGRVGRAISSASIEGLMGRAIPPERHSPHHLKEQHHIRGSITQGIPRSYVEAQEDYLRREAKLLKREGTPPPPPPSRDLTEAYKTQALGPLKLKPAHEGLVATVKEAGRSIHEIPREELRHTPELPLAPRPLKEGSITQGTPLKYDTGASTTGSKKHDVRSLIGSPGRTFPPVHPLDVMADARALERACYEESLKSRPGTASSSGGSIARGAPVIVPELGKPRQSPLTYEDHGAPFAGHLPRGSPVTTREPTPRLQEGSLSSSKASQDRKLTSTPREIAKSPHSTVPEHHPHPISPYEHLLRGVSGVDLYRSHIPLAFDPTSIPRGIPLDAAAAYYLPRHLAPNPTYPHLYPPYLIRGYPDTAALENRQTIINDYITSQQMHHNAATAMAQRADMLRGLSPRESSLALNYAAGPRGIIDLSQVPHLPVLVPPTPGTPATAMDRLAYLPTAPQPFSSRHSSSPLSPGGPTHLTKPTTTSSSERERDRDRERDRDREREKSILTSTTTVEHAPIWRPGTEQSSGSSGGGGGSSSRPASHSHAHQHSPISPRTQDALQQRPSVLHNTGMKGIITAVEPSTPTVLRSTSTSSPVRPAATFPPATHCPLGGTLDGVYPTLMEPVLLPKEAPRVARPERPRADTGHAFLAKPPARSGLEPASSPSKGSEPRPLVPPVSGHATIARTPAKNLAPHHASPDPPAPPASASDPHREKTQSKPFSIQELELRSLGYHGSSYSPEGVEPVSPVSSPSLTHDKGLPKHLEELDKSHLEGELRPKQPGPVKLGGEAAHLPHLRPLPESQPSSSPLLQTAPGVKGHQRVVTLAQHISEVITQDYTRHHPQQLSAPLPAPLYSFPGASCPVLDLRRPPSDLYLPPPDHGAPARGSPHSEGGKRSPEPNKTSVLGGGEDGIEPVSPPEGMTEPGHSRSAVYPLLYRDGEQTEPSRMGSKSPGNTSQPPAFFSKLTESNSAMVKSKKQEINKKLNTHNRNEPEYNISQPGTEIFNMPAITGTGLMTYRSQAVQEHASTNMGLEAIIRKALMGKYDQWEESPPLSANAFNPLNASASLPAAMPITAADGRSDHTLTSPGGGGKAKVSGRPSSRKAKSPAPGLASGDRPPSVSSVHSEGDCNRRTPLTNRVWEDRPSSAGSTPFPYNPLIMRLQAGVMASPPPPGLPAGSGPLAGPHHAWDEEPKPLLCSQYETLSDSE

Histone deacetylase 2 [18] = molecular target: T2, Histone deacetylase 2; assay: Inhibition of recombinant full length C-terminal FLAG-tagged human HDAC2 expressed in baculovirus infected Sf9 cells using Boc-Lys(Ac)-AMC as substrate preincubated for 15 mins followed by substrate addition and measured after 60 mins by fluorescence based assay
Histone deacetylase 1 [19] = molecular target: T1, Histone deacetylase 1; assay: Inhibition of recombinant full length C-terminal FLAG/His-tagged human HDAC1 expressed in baculovirus infected Sf9 cells using Boc-Lys(Ac)-AMC as substrate preincubated for 15 mins followed by substrate addition and measured after 60 mins by fluorescence based assay
HL-60 [20] = assay: Growth inhibition of human HL-60 cells after 72 hrs by trypan blue dye based assay; assay type: functional
How it was run: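 HL-60 leukemia cells were exposed to compound for 72 h. Growth inhibition is reported as IG50 (half the growth inhibition concentration), as means plus SD of three independent experiments.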

[21] = Antitumor activity against mouse LL/2 cells inoculated in C57BL/6J mouse assessed as tumor growth inhibition at 100 mg/kg, ip administered for 12 days; assay type: functional, Lewis lung carcinoma; set-up: scale not given: the % may be the effect or the level left; details: time 12 day
[22] = Antitumor activity against mouse LL/2 cells inoculated in C57BL/6J mouse assessed as reduction of tumor weight at 100 mg/kg, ip administered for 12 days and measured at day 14 (reference value: 1.2 +/- 0.3 g); assay type: functional, Lewis lung carcinoma; details: time 12 day
[23] = Toxicity in mouse LL/2 cells inoculated C57BL/6J mouse assessed as effect on body weight by measuring end body weight at 100 mg/kg, ip administered for 12 days and measured for every 2 days (reference value: 17.8 +/- 0.7 g); assay type: organism-based; details: in vivo, 288 h, time 12 day
[24] = Toxicity in mouse LL/2 cells inoculated C57BL/6J mouse assessed as effect on body weight by measuring initial body weight at 100 mg/kg, ip administered for 12 days and measured for every 2 days (reference value: 18.6 +/- 0.8 g); assay type: organism-based; details: in vivo, 288 h, time 12 day
[25] = Antiproliferative activity against mouse LL/2 cells assessed as cell growth inhibition incubated for 96 hrs by MTT assay; assay type: functional, Lewis lung carcinoma
HCT-116 = assay: Antiproliferative activity against human HCT-116 cells assessed as cell growth inhibition incubated for 96 hrs by MTT assay; assay type: functional
A549 = assay: Antiproliferative activity against human A549 cells assessed as cell growth inhibition incubated for 96 hrs by MTT assay; assay type: functional
MCF7 = assay: Antiproliferative activity against human MCF7 cells assessed as cell growth inhibition incubated for 96 hrs by MTT assay; assay type: functional
[26] = molecular target: T4, Protein deacetylase HDAC6 (Homo sapiens) (UniProt Q9UBN7); assay: Inhibition of HDAC6 in human HL-60 cells assessed as increase in acetylated alpha tubulin level at 0.5 uM after 24 hrs by Western blot analysis; assay type: cell-based; how it was run: as §1
T4 sequence (whole entry): T3 sequence (Q9UBN7 whole entry)

HL-60 [27] = assay: Induction of apoptosis in human HL-60 cells assessed as necrotic cells at 2 uM incubated for 24 hrs by propidium iodide and annexin-V FITC staining based FACS analysis (reference value: 0.3 %); assay type: functional
HL-60 [28] = assay: Induction of apoptosis in human HL-60 cells assessed as late apoptotic cells at 2 uM incubated for 24 hrs by propidium iodide and annexin-V FITC staining based FACS analysis (reference value: 4.8 %); assay type: functional
HL-60 [29] = assay: Induction of apoptosis in human HL-60 cells assessed as early apoptotic cells at 2 uM incubated for 24 hrs by propidium iodide and annexin-V FITC staining based FACS analysis (reference value: 2.8 %); assay type: functional

inhibition (Histone deacetylase 1 [1]) | inhibition [2] | inhibition (Histone deacetylase 2 [12]) | IC50 [16] [µM] | IC50 [17] [µM] | IC50 (Histone deacetylase 2 [18]) [µM] | IC50 (Histone deacetylase 1 [19]) [µM] | SMILES | Activity (HL-60 [3]) | Activity (HL-60 [4]) | Activity (HL-60 [5]) | Activity (HL-60 [6]) | Activity (HL-60 [7]) [%] | Activity (HL-60 [8]) [%] | Activity (HL-60 [9]) [%] | Activity (HL-60 [10]) [%] | viability at 20 µM (HL-60 [11]) [%] | viability at 40 µM (HL-60 [13]) [%] | Activity (HL-60 [14]) [%] | Activity (HL-60 [15]) [%] | IG50 (HL-60 [20]) [µM] | also measured
inactive | Active | inactive | > 1 | 0.13 | > 1 | > 1 | Nc1ccccc1NC(=O)CCCCCCNC(=O)/C(Cc1ccc(O)c(Br)c1)=N/O | inactive | inactive | inactive | inactive | 0.6 | 0.1 | 1.7 | 4 | 94.2 | 87.9 | 3.1 | 8.4 | 14 | –
inactive | Active | inactive | > 1 | 0.18 | > 1 | > 1 | Nc1ccccc1NC(=O)CCCCCNC(=O)/C(Cc1ccc(O)c(Br)c1)=N/O | inactive | inactive | inactive | inactive | 0.4 | 0.1 | 1.5 | 2.8 | 95.6 | 85.7 | 3.8 | 10.2 | 14.3 | –
– | – | – | > 1 | 0.17 | > 1 | > 1 | Nc1ccccc1NC(=O)CCCCCCCNC(=O)/C(Cc1ccc(O)c(Br)c1)=N/O | – | – | – | – | – | – | – | – | – | – | – | – | 5.2 | Activity [21]: 36.5%; Activity [22]: 0.8 g; Activity [23]: 18.5 g; Activity [24]: 18.6 g; IG50 [25]: 12.2 µM; IG50 (HCT-116): 11.9 µM; IG50 (A549): 26 µM; IG50 (MCF7): 17.9 µM
– | – | – | – | – | – | – | O=C(CCCCCCC(=O)Nc1ccc([C@H]2O[C@@H](CSc3nc(-c4ccccc4)c(-c4ccccc4)o3)C[C@@H](c3ccc(CO)cc3)O2)cc1)NO [TUBACIN] | – | – | – | – | – | – | – | – | – | – | – | – | – | inhibition [26]: Active; Activity (HL-60 [27]): 0.8%; Activity (HL-60 [28]): 8.8%; Activity (HL-60 [29]): 3.9%
